Assay results as given in ChEMBL document CHEMBL1681637, “Synthesis and antitubercular activity of monocyclic nitroimidazoles: insights from econazole” (Bioorg Med Chem Lett, 2011).
Values after ≈ are worked out from the molar mass of the structure shown.

Legend:
Vero = assay: Cytotoxicity against african green monkey Vero cells by MTT assay; assay type: cell-based; conditions: Chlorocebus sabaeus
How it was run: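 Vero cells were exposed to compound stocks made in DMSO and serially diluted 2-fold in RPMI 1640 medium. The top test concentration varied between compounds because of limited solubility. MTT read-out followed the kit manufacturer's protocol.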

Candida albicans = assay: Antifungal activity against Candida albicans ATCC 90027 after 48 hrs by broth microdilution method; assay type: functional; conditions: ATCC 90027, 48 h

For `CSc1nc([N+](=O)[O-])cn1CC(O)c1ccc(Cl)cc1Cl` (racemic), the IC50 (Vero) was 59 µg/mL (≈ 169 µM) and the MIC (Candida albicans) was greater than 256 µg/mL.
For `O=[N+]([O-])c1cn(CC(OCc2cc(F)cc(F)c2)c2ccc(Cl)cc2Cl)c(Br)n1` (racemic), the IC50 (Vero) was greater than 6 µg/mL and the MIC (Candida albicans) was greater than 256 µg/mL.
For `O=[N+]([O-])c1cn(CC(OCc2ccc(Cl)cc2)c2ccc(F)cc2F)c(Br)n1` (racemic), the IC50 (Vero) was greater than 25 µg/mL and the MIC (Candida albicans) was greater than 256 µg/mL.
For `O=[N+]([O-])c1cn(CC(OCc2cc(F)ccc2F)c2ccc(Cl)cc2Cl)cn1` (racemic), the IC50 (Vero) was greater than 25 µg/mL and the MIC (Candida albicans) was greater than 256 µg/mL.
For `Cc1nc([N+](=O)[O-])cn1CC(O)c1ccc(Cl)cc1Cl` (racemic), the IC50 (Vero) was greater than 250 µg/mL and the MIC (Candida albicans) was greater than 256 µg/mL.
For `CSc1nc([N+](=O)[O-])cn1CC(OCc1ccc(F)cc1)c1ccc(Cl)cc1Cl` (racemic), the IC50 (Vero) was greater than 13 µg/mL and the MIC (Candida albicans) was greater than 256 µg/mL.
Molecule `O=[N+]([O-])c1cn(CC(OCc2ccc(Cl)cc2)c2ccc(Cl)cc2Cl)c(Br)n1` (racemic) has an IC50 (Vero) greater than 62.5 µg/mL and an MIC (Candida albicans) greater than 256 µg/mL.
`O=[N+]([O-])c1cn(CC(O)c2ccc(F)cc2F)c(Br)n1` (racemic) showed an IC50 (Vero) greater than 200 µg/mL and an MIC (Candida albicans) greater than 256 µg/mL.
`Cc1nc([N+](=O)[O-])cn1CC(OCc1ccc(Cl)cc1)c1ccc(Cl)cc1Cl` (racemic) gave an IC50 (Vero) greater than 31 µg/mL and an MIC (Candida albicans) greater than 256 µg/mL.
In the case of `COc1nc([N+](=O)[O-])cn1CC(O)c1ccc(C)cc1C` (racemic), the IC50 (Vero) is reported as 84 µg/mL (≈ 288 µM) and the MIC (Candida albicans) is reported as greater than 256 µg/mL.
In the case of `COc1nc([N+](=O)[O-])cn1CC(OCc1ccc(F)cc1)c1ccc(Cl)cc1Cl` (racemic), the IC50 (Vero) is reported as greater than 13 µg/mL and the MIC (Candida albicans) is reported as greater than 256 µg/mL.
In the case of `O=[N+]([O-])c1cn(CC(O)c2ccc(F)cc2)c(Br)n1` (racemic), the IC50 (Vero) is reported as greater than 100 µg/mL and the MIC (Candida albicans) is reported as greater than 256 µg/mL.
With `COc1nc([N+](=O)[O-])cn1CC(O)c1ccccc1` (racemic) the IC50 (Vero) was greater than 100 µg/mL and the MIC (Candida albicans) was greater than 256 µg/mL.
`CSc1nc([N+](=O)[O-])cn1CC(OCc1ccc(Cl)cc1)c1ccc(F)cc1F` (racemic) showed an IC50 (Vero) greater than 13 µg/mL and an MIC (Candida albicans) greater than 256 µg/mL.
`O=[N+]([O-])c1cn2c(n1)OC[C@@H](OCc1ccc(OC(F)(F)F)cc1)C2` [PRETOMANID] gave an MIC (Candida albicans) greater than 256 µg/mL.
`O=[N+]([O-])c1cn(CC(O)c2ccc(Cl)cc2)c(Br)n1` (racemic) was tested, and the IC50 (Vero) was greater than 100 µg/mL and the MIC (Candida albicans) was greater than 256 µg/mL.
In the case of `O=[N+]([O-])c1cn(CC(O)c2ccccc2)c(Br)n1` (racemic), the IC50 (Vero) is reported as greater than 100 µg/mL and the MIC (Candida albicans) is reported as greater than 256 µg/mL.
For `O=[N+]([O-])c1cn(CC(O)c2ccc(F)cc2F)cn1` (racemic), the IC50 (Vero) was 292 µg/mL (≈ 1080 µM) and the MIC (Candida albicans) was greater than 256 µg/mL.
With `Cc1ccc(C(O)Cn2cc([N+](=O)[O-])nc2Br)c(C)c1` (racemic) the IC50 (Vero) was 22 µg/mL (≈ 64.7 µM) and the MIC (Candida albicans) was greater than 256 µg/mL.
Molecule `COc1nc([N+](=O)[O-])cn1CC(O)c1ccc([N+](=O)[O-])cc1` (racemic) has an IC50 (Vero) greater than 100 µg/mL and an MIC (Candida albicans) greater than 256 µg/mL.
Work on `O=[N+]([O-])c1cn(CC(O)c2ccc(Cl)cc2Cl)c(Br)n1` (racemic) yielded an IC50 (Vero) of 100 µg/mL (≈ 262 µM) and an MIC (Candida albicans) greater than 256 µg/mL.
For `CSc1nc([N+](=O)[O-])cn1CC(OCc1cc(F)cc(F)c1)c1ccc(Cl)cc1Cl` (racemic), the IC50 (Vero) was greater than 135 µg/mL and the MIC (Candida albicans) was greater than 256 µg/mL.
`O=[N+]([O-])c1cn(CC(OCc2cc(F)cc(F)c2)c2ccc(Cl)cc2Cl)cn1` (racemic) gave an IC50 (Vero) greater than 25 µg/mL and an MIC (Candida albicans) greater than 256 µg/mL.
Work on `CSc1nc([N+](=O)[O-])cn1CC(OCc1ccc(Cl)cc1)c1ccc(Cl)cc1Cl` (racemic) yielded an IC50 (Vero) greater than 13 µg/mL and an MIC (Candida albicans) greater than 256 µg/mL.
`O=[N+]([O-])c1cn(CC(OCc2cc(F)cc(F)c2)c2ccc(F)cc2F)cn1` (racemic) showed an IC50 (Vero) greater than 50 µg/mL and an MIC (Candida albicans) greater than 256 µg/mL.
`COc1nc([N+](=O)[O-])cn1CC(O)c1ccc(Cl)cc1Cl` (racemic) was tested, and the IC50 (Vero) was 100 µg/mL (≈ 301 µM) and the MIC (Candida albicans) was greater than 256 µg/mL.
In the case of `COc1nc([N+](=O)[O-])cn1CC(OCc1ccc(Cl)cc1)c1ccc(Cl)cc1Cl` (racemic), the IC50 (Vero) is reported as greater than 8 µg/mL and the MIC (Candida albicans) is reported as greater than 256 µg/mL.
`O=[N+]([O-])c1cn(CC(OCc2ccc(F)cc2)c2ccc(Cl)cc2Cl)cn1` (racemic) was tested, and the IC50 (Vero) was greater than 16 µg/mL and the MIC (Candida albicans) was greater than 256 µg/mL.
Molecule `O=[N+]([O-])c1cn(CC(OCc2ccc(F)cc2)c2ccc(Cl)cc2Cl)c(Br)n1` (racemic) has an IC50 (Vero) greater than 16 µg/mL and an MIC (Candida albicans) greater than 256 µg/mL.
Work on `O=[N+]([O-])c1ccc(C(O)Cn2cc([N+](=O)[O-])nc2Br)cc1` (racemic) yielded an IC50 (Vero) greater than 100 µg/mL and an MIC (Candida albicans) greater than 256 µg/mL.
`O=[N+]([O-])c1cn(CC(OCc2ccc(Cl)cc2)c2ccc(F)cc2F)cn1` (racemic) showed an IC50 (Vero) greater than 25 µg/mL and an MIC (Candida albicans) greater than 256 µg/mL.
Work on `O=[N+]([O-])c1cn(CC(OCc2ccc(OC(F)(F)F)cc2)c2ccc(Cl)cc2Cl)cn1` (racemic) yielded an IC50 (Vero) greater than 25 µg/mL and an MIC (Candida albicans) greater than 256 µg/mL.
`O=[N+]([O-])c1cn(CC(O)c2ccc(-c3ccccc3)cc2)c(Br)n1` (racemic) gave an IC50 (Vero) greater than 100 µg/mL and an MIC (Candida albicans) greater than 256 µg/mL.
For `COc1nc([N+](=O)[O-])cn1CC(O)c1ccc(F)cc1F` (racemic), the IC50 (Vero) was greater than 100 µg/mL and the MIC (Candida albicans) was greater than 256 µg/mL.
For `COc1nc([N+](=O)[O-])cn1CC(O)c1ccc(Cl)cc1` (racemic), the IC50 (Vero) was greater than 100 µg/mL and the MIC (Candida albicans) was greater than 256 µg/mL.
`O=[N+]([O-])c1cn(CC(OCc2ccc(Cl)cc2)c2ccc(Cl)cc2Cl)cn1` (racemic) gave an IC50 (Vero) greater than 16 µg/mL and an MIC (Candida albicans) greater than 256 µg/mL.
Work on `Clc1ccc(COC(Cn2ccnc2)c2ccc(Cl)cc2Cl)cc1` (stereo not drawn) [ECONAZOLE] yielded an MIC (Candida albicans) of 16 µg/mL (≈ 41.9 µM).
`COc1nc([N+](=O)[O-])cn1CC(O)c1ccc(F)cc1` (racemic) showed an IC50 (Vero) greater than 100 µg/mL and an MIC (Candida albicans) greater than 256 µg/mL.
`O=[N+]([O-])c1cn(CC(OCc2ccc(OC(F)(F)F)cc2)c2ccc(F)cc2F)cn1` (racemic) was tested, and the IC50 (Vero) was greater than 50 µg/mL and the MIC (Candida albicans) was greater than 256 µg/mL.
`O=[N+]([O-])c1cn(CC(OCc2ccc(F)cc2F)c2ccc(Cl)cc2Cl)cn1` (racemic) showed an IC50 (Vero) greater than 25 µg/mL and an MIC (Candida albicans) greater than 256 µg/mL.
For `O=[N+]([O-])c1cn(CC(O)c2ccc(Cl)cc2Cl)cn1` (racemic), the IC50 (Vero) was greater than 250 µg/mL and the MIC (Candida albicans) was greater than 256 µg/mL.
`COc1nc([N+](=O)[O-])cn1CC(O)c1ccc(-c2ccccc2)cc1` (racemic) showed an IC50 (Vero) greater than 100 µg/mL and an MIC (Candida albicans) greater than 256 µg/mL.
With `O=[N+]([O-])c1cn(CC(OCc2ccc(F)cc2)c2ccc(F)cc2F)cn1` (racemic) the IC50 (Vero) was greater than 50 µg/mL and the MIC (Candida albicans) was greater than 256 µg/mL.
Work on `COc1nc([N+](=O)[O-])cn1CC(OCc1cc(F)cc(F)c1)c1ccc(Cl)cc1Cl` (racemic) yielded an IC50 (Vero) greater than 50 µg/mL and an MIC (Candida albicans) greater than 256 µg/mL.
With `COc1nc([N+](=O)[O-])cn1CC(OCc1ccc(OC(F)(F)F)cc1)c1ccc(Cl)cc1Cl` (racemic) the IC50 (Vero) was greater than 13 µg/mL and the MIC (Candida albicans) was greater than 256 µg/mL.
With `O=[N+]([O-])c1cn(CC(OCc2ccccc2F)c2ccc(Cl)cc2Cl)cn1` (racemic) the IC50 (Vero) was greater than 63 µg/mL and the MIC (Candida albicans) was greater than 256 µg/mL.
Molecule `O=[N+]([O-])c1cn(CC(OCc2ccccc2F)c2ccc(Cl)cc2Cl)c(Br)n1` (racemic) has an IC50 (Vero) greater than 63 µg/mL and an MIC (Candida albicans) greater than 256 µg/mL.
For `COc1nc([N+](=O)[O-])cn1CC(OCc1ccc(OC(F)(F)F)cc1)c1ccc(F)cc1F` (racemic), the IC50 (Vero) was greater than 25 µg/mL and the MIC (Candida albicans) was greater than 256 µg/mL.
`COc1nc([N+](=O)[O-])cn1CC(OCc1ccc(F)cc1)c1ccc(F)cc1F` (racemic) was tested, and the IC50 (Vero) was greater than 25 µg/mL and the MIC (Candida albicans) was greater than 256 µg/mL.
Molecule `COc1nc([N+](=O)[O-])cn1CC(OCc1ccc(Cl)cc1)c1ccc(F)cc1F` (racemic) has an IC50 (Vero) greater than 13 µg/mL and an MIC (Candida albicans) greater than 256 µg/mL.
